# Hits are enriched below; roughly 1.6% of the tested compounds scored in any of these assays.
# PKA-R2B act – activators of PKA-R2B holoenzyme, primary screen, biochemical, fluorescence polarization, Cy5-IP20, human; cAMP-dependent protein kinase catalytic subunit beta (Homo sapiens) + cAMP-dependent …; PKA-R2B holoenzyme dissociation; R2B truncated from residue 108, S112A mutant; 0% DMSO only, 100% 113 µM cGMP; activation, % at 11.4 µM; 0.079% of 340,000 active;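 active = activation above a cutoff set at the mean over all compounds plus 3 SD, cut at about 18% in these data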;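 note: higher means more holoenzyme dissociation and a rise in polarization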
# Rpn11 inh – Rpn11 (PSMD14) deubiquitinase inhibitors, primary screen, biochemical, fluorescence polarization, uHTS; 26S proteasome non-ATPase regulatory subunit 14 (Homo sapiens), O00487; AID 588493, 2011; 0.59% of 360,000 active; calls only at 20 µM; human 26S proteasome, Ub4-pepOG fluorescence polarization; 20S core pre-blocked with epoxomicin;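 active = inhibition at 20 µM, scaled to each plate's controls, above about 33%, limit read from the data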
# TPT1 inh – Candida albicans TPT1 enzyme inhibitors, primary screen, biochemical, fluorescence polarization | inhibition, % at 5 µM | tRNA 2'-phosphotransferase TPT1 (Candida albicans SC5314) | 0.81% of 300,000 active | recombinant caTPT1, FP RNA substrate dephosphorylation;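 active = inhibition above the mean of all tested compounds plus 3 SD, set per screening campaign, cut at about 24% in these data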;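 note: plate controls were DMSO alone for no effect and ferristatin control at 100 nM for full effect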
# CSN inh – inhibitors of CSN-mediated cullin deneddylation, primary screen, biochemical, fluorescence polarization, uHTS; COP9 signalosome complex subunit 5 (Homo sapiens), Q92905; Purified CSN, SCF-Nedd8-OG deneddylation; inhibition, % at 12.5 µM; 0.38% of 360,000 active; AID 651999, 2013;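 active = pattern-corrected inhibition above about 35%, with an unprinted fluorescence ratio check between 0.5 and 1.5, limit read from the data, passing the limit was not always enough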;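 note: 0% = enzyme with substrate and 100% = substrate without enzyme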
# Target sequence (Q92905 whole entry, looked up, one chain of several): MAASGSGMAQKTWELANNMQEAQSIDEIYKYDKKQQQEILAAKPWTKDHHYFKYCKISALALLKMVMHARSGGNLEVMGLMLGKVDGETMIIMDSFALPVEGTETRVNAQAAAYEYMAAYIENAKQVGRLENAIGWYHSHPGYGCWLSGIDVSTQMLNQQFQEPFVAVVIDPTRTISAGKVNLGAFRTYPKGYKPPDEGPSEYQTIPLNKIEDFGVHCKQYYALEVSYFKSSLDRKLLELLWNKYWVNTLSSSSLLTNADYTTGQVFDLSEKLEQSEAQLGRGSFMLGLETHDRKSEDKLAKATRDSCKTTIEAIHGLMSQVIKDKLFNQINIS
#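 assay system = purified human Csn5 enzyme expressed in HEK293T cells | amount = 0.24 nM enzyme | buffer or medium = Tris/NaCl/DTT buffer, pH 7.5 | reagent = 10 nM SCFSkp2-Nedd8OG | compound = one concentration, 12.5 µM, 0.25% DMSO | times = 90 min reaction at room temperature | signal = FP | read-out basis = % inhibition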
# HNF4A DNA FP – change in binding of human HNF4A to DNA, primary screen, biochemical, fluorescence polarization, FITC-DNA; Hepatocyte nuclear factor 4-alpha (Homo sapiens), P41235; activity change, % at 10 µM; 0.3% of 360,000 active; 1 h; in the data active = activity change above about 30%, passing the limit was not always enough
# PKA-R1A act – activators of PKA-R1A holoenzyme, primary screen, biochemical, fluorescence polarization, Cy5-IP20, bovine R1A, mouse PKAc. cAMP-dependent protein kinase type I-alpha regulatory subunit (Bos taurus) + …. PKA-R1A dissociation; scaled: DMSO 0%, 113 µM cGMP 100%. activation, % at 11.4 µM. 0.083% of 340,000 active;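 active = percent activation above the mean of all tested compounds plus 3 SD, cut at about 19% in these data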;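 note: higher means more PKAc released from R1A so a rise in polarization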
# caTPT1 confirm – Candida albicans TPT1 inhibitors, confirmation, biochemical, fluorescence polarization, triplicate | shares compounds with TPT1 inh | inhibition, % at 5 µM | recombinant caTPT1, RNase T1 coupled | 74% of 2,400 active;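 active = inhibition above the primary screen limit, the mean inhibition of all tested compounds plus 3 SD, cut at about 25% in these data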
# RNase T1 inh – RNase T1 inhibitors, counter-screen for TPT1 inhibitor project, biochemical, fluorescence polarization; shares compounds with TPT1 inh; RNase T1 cleavage, 1536-well; inhibition, % at 5 µM; 83% of 2,400 active; AID 2153, 2009;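 active = inhibition above the solvent-only control well mean plus 3 SD, limit set per screening run, cut at about 23% in these data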;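 note: plate controls were DMSO wells with enzyme for no effect and wells without RNase T1 for full effect; inhibitors block cleavage so intact labeled substrate keeps polarization high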
# Target sequence (P00651 whole entry, looked up): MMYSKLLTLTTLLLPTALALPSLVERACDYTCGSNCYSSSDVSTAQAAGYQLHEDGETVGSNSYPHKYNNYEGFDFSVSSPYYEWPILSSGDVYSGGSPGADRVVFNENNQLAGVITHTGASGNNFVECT
# Numbers without * were called inactive; i = inactive; nt = no result given.
SMILES,PKA-R2B act,Rpn11 inh,TPT1 inh,CSN inh,HNF4A DNA FP,PKA-R1A act,caTPT1 confirm,RNase T1 inh
C#CC[N+]1(C)[C@@H]2CC(OC(=O)C(CO)c3ccccc3)C[C@H]1C(O)C2 (stereo partly specified),-8.9,i,-5.5,2.6,3.4,5.0,nt,nt
O=C(c1ccc2c3c(cccc13)CC2)C1CCCN(CC2CC2)C1 (stereo unspecified),15.4,i,-2.5,1.1,3.0,-0.4,nt,nt
Cc1ccccc1N1CCN(Cc2ccc3c(c2)OCO3)CC1,-7.2,i,-0.1,-2.0,0.2,3.4,nt,nt
CCOc1cc(CN2CCN(C(=O)Cc3ccccc3)CC2)ccc1OC,12.7,i,-3.9,2.9,0.4,0.3,nt,nt
O=c1c(C=NCc2cccs2)c(O)n(C2CCCCC2)c(=O)n1C1CCCCC1,-5.0,i,2.0,-1.5,-5.7,3.9,nt,nt
CC(C)n1c(=O)c(C=Nc2cccc([N+](=O)[O-])c2)c(O)n(CCc2ccccc2)c1=O,-9.9,i,42.8*,8.2,3.3,-4.2,14.0,19.1
CCOC(=O)c1cc2c(cn1)[C@H](CCO)NC2,10.1,i,nt,1.4,-2.2,-3.7,nt,nt
O=c1c2ccccc2nc(/C=C/c2ccc(O)c(O)c2)n1-c1ccccc1,2.8,nt,46.3*,21.9,15.6,5.8,48.7*,56.7*
O=c1c(C=Nc2cccnc2Cl)c(O)n(CCCCl)c(=O)n1C1CCCCC1,11.2,nt,63.1*,49.5*,27.7,2.3,85.7*,99.2*
Cc1cc(C)c(-n2c(O)c(/C=N/NC(=O)c3ccncc3)c(=O)[nH]c2=O)c(C)c1,nt,i,24.1*,5.5,7.4,nt,28.6*,39.5*
O=c1c2ccccc2nc(/C=C/c2ccccc2)n1-c1ccc(O)cc1,0.3,i,-4.6,2.8,3.6,-7.0,nt,nt
Cc1cccc(-n2c(/C=C/c3ccc([N+](=O)[O-])o3)nc3ccccc3c2=O)c1,8.8,nt,40.4*,116.9,150.5,-2.4,56.0*,52.2*
Cn1c(O)c(C=Nc2cccc(C(F)(F)F)c2)c(=O)n(C)c1=O,-3.9,i,5.0,2.2,-2.5,-1.0,nt,nt
COc1cc(/C=C/c2nc3ccccc3c(=O)n2-c2ccccc2O)ccc1O,-8.3,nt,25.6*,24.0,10.1,-0.9,44.8*,49.5*
Cc1nc2ccccc2c(=O)n1-c1cc([N+](=O)[O-])cc([N+](=O)[O-])c1,2.1,i,1.4,2.7,2.4,4.5,nt,nt
N#Cc1c(/N=C/c2ccc(O)cc2O)sc2c1C1CCN2CC1,-4.9,i,65.0*,33.2,40.4*,3.0,106.3*,107.3*
N#CC(C#N)=Cc1ccc(N2CCCC2)cc1,-10.3,i,62.5*,10.3,15.5,1.0,69.1*,84.4*
CCN1C(=O)C(=Cc2ccc(C)s2)C(=O)N(CC)C1=S,8.1,nt,31.4*,16.6,4.3,2.6,8.8,12.8
C=CCn1c(O)c(C=NCCN(C)C)c(=O)[nH]c1=O,1.1,i,30.1*,9.2,14.3,7.4,35.0*,45.4*
CN(C)c1ccc(C=C(C#N)C#N)cc1,-11.9,i,39.9*,-12.1,-0.7,-14.5,47.7*,59.8*
